Measurements taken from ChEMBL document CHEMBL3272012, “5-(Tetradecyloxy)-2-furancarboxylic acid and related hypolipidemic fatty acid-like alkyloxyarylcarboxylic acids” (J Med Chem, 1977).
Each block holds one molecule with its values, some of them ahead of it.

Tests used:
Rattus norvegicus [1] = test: Increase in cholesterol level in Wistar rat liver at 385 umol/kg/day administered through diet for 10 days; format: ADME, organism-based; conditions: in vivo, po, 240 h
Rattus norvegicus [2] = test: Hypolipidemic activity in Wistar rat assessed as reduction in plasma triglyceride level at 398 umol/kg/day administered through diet for 10 days; format: functional; conditions: 240 h
Procedure, shortened: (§1)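 Young male Wistar rats (170-190 g initial weight), groups of six, fed test compound mixed into Purina Lab Chow ad libitum; daily dose calculated from food consumption and body weight. Bled by cardiac puncture at end of treatment; plasma triglycerides measured by automated procedure. Results given as percent reduction versus a simultaneous untreated control group, with significance by Student's t test.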

Rattus norvegicus [3] = test: Hypolipidemic activity in Wistar rat assessed as reduction in plasma cholesterol level at 204 umol/kg/day administered through diet for 10 days; format: functional; conditions: 240 h
Procedure, shortened: (§2)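 Young male Wistar rats, 170-190 g at start, in groups of six, given compound mixed into Purina Lab Chow ad libitum for 4 or 10 days as stated. Daily dose was calculated from food consumption and body weight. Plasma was taken by cardiac puncture at the end and cholesterol measured by automated procedure. Results are % reduction versus a concurrent untreated control group, with Student's t test.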

Rattus norvegicus [4] = test: Hypolipidemic activity in Wistar rat assessed as reduction in plasma triglyceride level at 385 umol/kg/day administered through diet for 10 days; format: functional; conditions: 240 h; procedure, shortened: as §1
Rattus norvegicus [5] = test: Hypolipidemic activity in Wistar rat assessed as reduction in plasma cholesterol level at 398 umol/kg/day administered through diet for 10 days; format: functional; conditions: 240 h; procedure, shortened: as §2
Rattus norvegicus [6] = test: Increase in liver weight in Wistar rat at 204 umol/kg/day administered through diet for 10 days; format: ADME, organism-based; conditions: in vivo, po, 240 h
Rattus norvegicus [7] = test: Hypolipidemic activity in Wistar rat assessed as reduction in plasma cholesterol level at 385 umol/kg/day administered through diet for 10 days; format: functional; conditions: 240 h; procedure, shortened: as §2
Rattus norvegicus [8] = test: Hypolipidemic activity in Wistar rat assessed as reduction in plasma triglyceride level at 204 umol/kg/day administered through diet for 10 days; format: functional; conditions: 240 h
Procedure, shortened: (§3)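 Young male Wistar rats, 170-190 g initial weight, six per group, fed drug mixed thoroughly into Purina Lab Chow ad libitum for the stated days; daily dose calculated from food consumption and body weight. Bled by cardiac puncture at end; plasma cholesterol and triglycerides by automated procedures, expressed as percent reduction versus simultaneous untreated controls; Student's t test.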

Rattus norvegicus [9] = test: Increase in liver weight in Wistar rat at 385 umol/kg/day administered through diet for 10 days; format: ADME, organism-based; conditions: in vivo, po, 240 h
Rattus norvegicus [10] = test: Increase in cholesterol level in Wistar rat liver at 398 umol/kg/day administered through diet for 10 days; format: ADME, organism-based; conditions: in vivo, po, 240 h
Rattus norvegicus [11] = test: Increase in cholesterol level in Wistar rat liver at 204 umol/kg/day administered through diet for 10 days; format: ADME, organism-based; conditions: in vivo, po, 240 h
Rattus norvegicus [12] = test: Increase in liver weight in Wistar rat at 398 umol/kg/day administered through diet for 10 days; format: ADME, organism-based; conditions: in vivo, po, 240 h
Rattus norvegicus [13] = test: Hypolipidemic activity in Wistar rat assessed as reduction in plasma cholesterol level at 319 umol/kg/day administered through diet for 4 days; format: functional; conditions: 96 h; procedure, shortened: as §2
Rattus norvegicus [14] = test: Increase in cholesterol level in Wistar rat liver at 319 umol/kg/day administered through diet for 4 days; format: ADME, organism-based; conditions: in vivo, po, 96 h
Rattus norvegicus [15] = test: Hypolipidemic activity in Wistar rat assessed as reduction in plasma triglyceride level at 319 umol/kg/day administered through diet for 4 days; format: functional; conditions: 96 h; procedure, shortened: as §3
Rattus norvegicus [16] = test: Increase in liver weight in Wistar rat at 319 umol/kg/day administered through diet for 4 days; format: ADME, organism-based; conditions: in vivo, po, 96 h
Rattus norvegicus [17] = test: Increase in liver weight in Wistar rat at 417 umol/kg/day administered through diet for 10 days; format: ADME, organism-based; conditions: in vivo, po, 240 h
Rattus norvegicus [18] = test: Increase in cholesterol level in Wistar rat liver at 417 umol/kg/day administered through diet for 10 days; format: ADME, organism-based; conditions: in vivo, po, 240 h
Rattus norvegicus [19] = test: Hypolipidemic activity in Wistar rat assessed as reduction in plasma cholesterol level at 417 umol/kg/day administered through diet for 10 days; format: functional; conditions: 240 h; procedure, shortened: as §2
Rattus norvegicus [20] = test: Hypolipidemic activity in Wistar rat assessed as reduction in plasma triglyceride level at 439 umol/kg/day administered through diet for 4 days; format: functional; conditions: 96 h
Procedure, shortened: (§4)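 Young male Wistar rats (initial weight 170-190 g), groups of six, fed compound mixed into Purina Lab Chow ad libitum for 4 or 10 days; daily dose calculated from food consumption and body weight. Bled by cardiac puncture; plasma cholesterol and triglycerides by automated procedures; percent reduction versus simultaneous untreated controls, Student's t test.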

Rattus norvegicus [21] = test: Increase in liver weight in Wistar rat at 419 umol/kg/day administered through diet for 10 days; format: ADME, organism-based; conditions: in vivo, po, 240 h
Procedure, shortened: (§5)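 Male Wistar rats (170-190 g initial), groups of six, dosed via diet ad libitum for 4 or 10 days, daily dose from food consumption. Liver wet weight measured, expressed as g/100 g final body weight, compared with untreated controls run simultaneously.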

Rattus norvegicus [22] = test: Hypolipidemic activity in Wistar rat assessed as reduction in plasma cholesterol level at 419 umol/kg/day administered through diet for 10 days; format: functional; conditions: 240 h
Procedure, shortened: (§6)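 Young male Wistar rats, 170-190 g initial weight, groups of six, given compound mixed thoroughly into Purina Lab Chow ad libitum for 4 or 10 days as stated. Daily dose calculated from food consumption and body weight. Bled by cardiac puncture at end of treatment; plasma cholesterol measured by automated procedure. Expressed as percent reduction versus simultaneous untreated control group; Student's t test.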

Rattus norvegicus [23] = test: Hypolipidemic activity in Wistar rat assessed as reduction in plasma triglyceride level at 417 umol/kg/day administered through diet for 10 days; format: functional; conditions: 240 h
Rattus norvegicus [24] = test: Increase in cholesterol level in Wistar rat liver at 419 umol/kg/day administered through diet for 10 days; format: ADME, organism-based; conditions: in vivo, po, 240 h
Procedure, shortened: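 Male Wistar rats (170-190 g), six per group, given compound by admixture to lab chow ad libitum for 4 or 10 days, dose derived from food intake. Liver cholesterol determined by automated procedure, expressed as mg/g wet tissue, compared with an untreated control group by Student's t test.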

Rattus norvegicus [25] = test: Hypolipidemic activity in Wistar rat assessed as reduction in plasma cholesterol level at 439 umol/kg/day administered through diet for 4 days; format: functional; conditions: 96 h; procedure, shortened: as §6
Rattus norvegicus [26] = test: Increase in liver weight in Wistar rat at 439 umol/kg/day administered through diet for 4 days; format: ADME, organism-based; conditions: in vivo, po, 96 h; procedure, shortened: as §5
Rattus norvegicus [27] = test: Hypolipidemic activity in Wistar rat assessed as reduction in plasma triglyceride level at 419 umol/kg/day administered through diet for 10 days; format: functional; conditions: 240 h; procedure, shortened: as §4
Rattus norvegicus [28] = test: Increase in cholesterol level in Wistar rat liver at 439 umol/kg/day administered through diet for 4 days; format: ADME, organism-based; conditions: in vivo, po, 96 h
Rattus norvegicus [29] = test: Hypolipidemic activity in Wistar rat assessed as reduction in plasma triglyceride level at 422 umol/kg/day administered through diet for 4 days; format: functional; conditions: 96 h
Rattus norvegicus [30] = test: Increase in liver weight in Wistar rat at 422 umol/kg/day administered through diet for 4 days; format: ADME, organism-based; conditions: in vivo, po, 96 h
Rattus norvegicus [31] = test: Hypolipidemic activity in Wistar rat assessed as reduction in plasma cholesterol level at 422 umol/kg/day administered through diet for 4 days; format: functional; conditions: 96 h; procedure, shortened: as §6
Rattus norvegicus [32] = test: Increase in cholesterol level in Wistar rat liver at 422 umol/kg/day administered through diet for 4 days; format: ADME, organism-based; conditions: in vivo, po, 96 h
Rattus norvegicus [33] = test: Increase in cholesterol level in Wistar rat liver at 533 umol/kg/day administered through diet for 4 days; format: ADME, organism-based; conditions: in vivo, po, 96 h
Rattus norvegicus [34] = test: Increase in liver weight in Wistar rat at 533 umol/kg/day administered through diet for 4 days; format: ADME, organism-based; conditions: in vivo, po, 96 h
Rattus norvegicus [35] = test: Hypolipidemic activity in Wistar rat assessed as reduction in plasma cholesterol level at 533 umol/kg/day administered through diet for 4 days; format: functional; conditions: 96 h; procedure, shortened: as §6
Rattus norvegicus [36] = test: Hypolipidemic activity in Wistar rat assessed as reduction in plasma triglyceride level at 533 umol/kg/day administered through diet for 4 days; format: functional; conditions: 96 h

Activity (Rattus norvegicus [1]): 1%
Activity (Rattus norvegicus [6]): 10%
Activity (Rattus norvegicus [9]): 5%
Activity (Rattus norvegicus [10]): 2%
Activity (Rattus norvegicus [11]): 0%
Activity (Rattus norvegicus [12]): 12%
SMILES: CCCCCCCCCCCCCCCCOc1ccc(C(=O)OC)cc1
inhibition in vivo at 398 µmol/kg (Rattus norvegicus [2]): 40%
inhibition in vivo at 204 µmol/kg (Rattus norvegicus [3]): 0%
inhibition in vivo at 385 µmol/kg (Rattus norvegicus [4]): 63%
inhibition in vivo at 398 µmol/kg (Rattus norvegicus [5]): 14%
inhibition in vivo at 385 µmol/kg (Rattus norvegicus [7]): 20%
inhibition in vivo at 204 µmol/kg (Rattus norvegicus [8]): 23%

Activity (Rattus norvegicus [14]): 3%
Activity (Rattus norvegicus [16]): 15%
SMILES: CCCCCCCCCCCCCOc1ccc(C(=O)O)o1
inhibition in vivo at 319 µmol/kg (Rattus norvegicus [13]): 31%
inhibition in vivo at 319 µmol/kg (Rattus norvegicus [15]): 6%

Activity (Rattus norvegicus [17]): 0%
Activity (Rattus norvegicus [18]): 9%
Activity (Rattus norvegicus [21]): 15%
Activity (Rattus norvegicus [24]): 2%
Activity (Rattus norvegicus [26]): 7%
Activity (Rattus norvegicus [28]): 9%
SMILES: CCCCCCCCCCCCCCCOc1ccc(C(=O)OC)cc1
inhibition in vivo at 417 µmol/kg (Rattus norvegicus [19]): 37%
inhibition in vivo at 439 µmol/kg (Rattus norvegicus [20]): 46%
inhibition in vivo at 419 µmol/kg (Rattus norvegicus [22]): 20%
inhibition in vivo at 417 µmol/kg (Rattus norvegicus [23]): 73%
inhibition in vivo at 439 µmol/kg (Rattus norvegicus [25]): 19%
inhibition in vivo at 419 µmol/kg (Rattus norvegicus [27]): 57%

Activity (Rattus norvegicus [30]): 11%
Activity (Rattus norvegicus [32]): 9%
SMILES: CCCCCCCCCCCCCCCCOc1ccc(C(=O)OCC)cc1
inhibition in vivo at 422 µmol/kg (Rattus norvegicus [29]): 29%
inhibition in vivo at 422 µmol/kg (Rattus norvegicus [31]): 8%

Activity (Rattus norvegicus [33]): 0%
Activity (Rattus norvegicus [34]): 22%
SMILES: CCCCCCCCCCCCOc1ccc(C(=O)O)o1
inhibition in vivo at 533 µmol/kg (Rattus norvegicus [35]): 38%
inhibition in vivo at 533 µmol/kg (Rattus norvegicus [36]): 79%
